27 compounds from ChEMBL document CHEMBL2321856, “Optimizing small molecule inhibitors of calcium-dependent protein kinase 1 to prevent infection by Toxoplasma gondii” (J Med Chem, 2013) can be followed below.

A short description of data set [1]: Inhibition of Toxoplasma gondii RH full length CDPK1 expressed in Escherichia coli BL21(DE3) using syntide-2 peptide as substrate after 20 mins by ELISA. The class given is cell-free. The method in brief:
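His-tagged recombinant CDPK1 purified by nickel affinity. Syntide-2-coated plates blocked with 3% BSA. Reaction run 20 min at 30°C in HEPES pH 7.5 with 10 mM MgCl₂, 2.5 mM CaCl₂, 0.1 mM EGTA and 1 mM DTT. Each enzyme used at its half-maximal-activity concentration with ATP at its own Km. Phosphopeptide detected by mAb MS-6E6/HRP-TMB at A450. Triplicates; IC50 from variable-slope sigmoidal fit.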
(In an ELISA, binding on a coated surface is turned into a signal by an enzyme label.)

The test system of data set [2] is Toxoplasma gondii. Put plainly: Antiparasitic activity against wild type tachyzoites of Toxoplasma gondii RH type 1 infected in HFF cells incubated for 20 mins prior to inoculation followed by compound washout at 4 hrs measured after 72 hrs by beta-galactoside reporter assay. As to conditions: RH type 1, HFF. The format is functional, organism-based. The method in brief: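 Type I RH 2F clone (β-gal) in confluent HFF, DMEM with 10% FBS. Compounds diluted from 10 mM DMSO stock into medium with 1% DMSO (also no-compound control). Parasites preincubated 20 min at room temperature with compound, 5×10^2/well added, spun ~300 g 5 min. Washed with warm PBS at 4 h, grown to 72 h. Triton X-100 lysis, chlorophenol red-β-D-galactopyranoside, A570. Triplicates; EC50 from variable-slope sigmoidal fit.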

The subject of data set [3] is Liver microsomes. Put plainly: Half life in rat liver microsomes by LC-MS analysis. The class given is ADME, Microsome. For orientation: Liver microsomes are vesicles of endoplasmic reticulum, rich in cytochrome P450 enzymes.
Data set [4] concerns Liver microsomes. Put plainly: Intrinsic clearance in rat liver microsomes assessed per mg of protein after 10 to 60 mins by LC-MS analysis in presence of NADPH. The class given is ADME, Microsome.
The subject of data set [5] is Toxoplasma gondii. Put plainly: Ratio of growth inhibition of Toxoplasma gondii harboring wild type CDPK1 to growth inhibition of Toxoplasma gondii harboring CDPK1 G128M mutant. The class given is functional.
For data set [6], the system named is Toxoplasma gondii. Put plainly: Antiparasitic activity against Toxoplasma gondii harboring wild type CDPK1 infected in HFF cells incubated for 20 mins prior to infection followed by compound washout at 1 hr measured after 72 hrs by crystal violet staining method. The class given is functional, organism-based. A digest of the protocol:
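CDPK1-cKO parasites complemented with wild-type CDPK1, grown 72 h with 1 μg/ml ATc and kept in ATc throughout. Parasites pre-incubated 20 min at 37°C in DMEM/10% FBS with compound or 1% DMSO vehicle. 10⁵ per well added to confluent HFF, spun 300g for 2 min, infected 1 h at 37°C, then rinsed 5× with warm PBS. Grown 72 h with ATc; lysis read by crystal violet A570, as % of DMSO control.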

For data set [7], the system named is Toxoplasma gondii. Put plainly: Antiparasitic activity against Toxoplasma gondii type 2 expressing Pru-LUC infected in Balb/c mouse assessed reduction in number of tissue cysts in brain at 5 mg/kg, […] for 10 days measured after 30 days by fluorescently labeled lectin staining based microscopic analysis relative to control. The class given is functional, organism-based. The arrangement: dose 5 mg/kg. The following applies: type II.

Data set [8] concerns Toxoplasma gondii. Put plainly: Antiparasitic activity against trachyzoites of Toxoplasma gondii type 2 expressing Pru-LUC infected in Balb/c mouse assessed as host survival at 5 mg/kg, ip administered for 10 days measured on day 30. As to conditions: type II.
In data set [9] the test system is Toxoplasma gondii. Put plainly: Antiparasitic activity against tachyzoites of Toxoplasma gondii RH type 1 infected in HFF cells incubated for 24 hrs followed by compound washout measured after 72 hrs by beta-galactoside reporter assay. The format is functional, organism-based. The method in brief:
(§1)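 RH type I 2F clone expressing β-gal; compounds from 10 mM DMSO stocks diluted in medium with 1% DMSO. Parasites preincubated with compound 20 min at room temperature, then 5×10^2/well added to confluent HFF in DMEM/10% FBS and centrifuged. Washed with warm PBS after 4 or 24 h, grown to 72 h. Lysed in 1% Triton X-100; 1 mM chlorophenol red-β-D-galactopyranoside, A570.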

Data set [10] deals with Toxoplasma gondii RH. Put plainly: Selectivity ratio of IC50 for Toxoplasma gondii RH CDPK1 G128S mutant to Toxoplasma gondii RH full length CDPK1.
For data set [11], the system named is Toxoplasma gondii. Put plainly: Antiparasitic activity against tachyzoites of Toxoplasma gondii RH type 1 infected in HFF cells incubated for 4 hrs followed by compound washout measured after 72 hrs by beta-galactoside reporter assay. The class given is functional, organism-based. The following applies: RH type 1, HFF. The method in brief:
as §1

The subject of data set [12] is Toxoplasma gondii RH. Put plainly: Selectivity ratio of IC50 for Toxoplasma gondii RH CDPK1 G128A mutant to Toxoplasma gondii RH full length CDPK1.

Calls of active or inactive are those of the source. No cut-off for these calls is given here.

Usually IC50 stands for the midpoint of a concentration-inhibition curve. Read a low IC50 as greater potency. Broadly, the EC50 is the concentration at which the effect is half-maximal. The low end stands for higher potency in that assay, the high end for lower potency in that assay.

`CC(C)(C)n1nc(-c2cccc(Oc3ccccc3)c2)c2c(N)ncnc21` registered an IC50 in data set [1] of 26.6 nM. In the data set on Toxoplasma gondii [2], this compound had an EC50 of 1320 nM.

`CC(C)(C)n1nc(Cc2cc(Cl)ccc2F)c2c(N)ncnc21`: the t1/2 in the data set on Liver microsomes [3] worked out at 5.5 min. The compound further registered an IC50 in [1] of 12.5 nM. The compound further came in with an EC50 in the data set with Toxoplasma gondii [2] of 920 nM. Moreover, in the data set with Liver microsomes [4], the CLint is 250 µL/min/mg.

For the compound `CC(C)n1nc(Cc2cc(F)cc(Cl)c2)c2c(N)ncnc21`, the Ratio with Toxoplasma gondii [5] was 100. Also, the result in the data set on Toxoplasma gondii [6] was Active. In the data set with Liver microsomes [3], this compound gave a t1/2 of 2.4 min. Moreover, in [1], the IC50 was determined as 4.59 nM. In the data set on Toxoplasma gondii [2], this compound had an EC50 of 180 nM. Moreover, the CLint with Liver microsomes [4] is over 350 µL/min/mg.

Regarding `CC(C)(C)n1nc(Cc2cccc(Cl)c2Cl)c2c(N)ncnc21`, inhibition in data set [1] was half-maximal at 3.38 nM (IC50). The same compound registered an EC50 with Toxoplasma gondii [2] of 380 nM.

Regarding `CC(C)(C)n1nc(-c2cccc(OCc3ccccc3)c2)c2c(N)ncnc21`, the IC50 in data set [1] was 374 nM. Also, the EC50 with Toxoplasma gondii [2] was 11600 nM.

The compound `CC(C)(C)n1nc(Cc2ccc3ccccc3c2)c2c(N)ncnc21` came in with an IC50 in data set [1] of 35.4 nM. In addition, in the data set on Toxoplasma gondii [2], it took 1940 nM to reach a half-maximal effect (EC50).

`CC(C)(C)n1nc(Cc2cccc(Cl)c2)c2c(N)ncnc21`: the outcome in the data set with Toxoplasma gondii [6], in the data set with Toxoplasma gondii [7] and in the data set with Toxoplasma gondii [8] was Active. Further, in the data set on Toxoplasma gondii [2], a half-maximal response (EC50) required 30 nM.

In data set [1], `CC(C)(C)n1nc(Cc2cc(F)cc(Cl)c2)c2c(N)ncnc21` displayed a concentration for half-maximal inhibition (IC50) of 13.2 nM. Moreover, in the data set with Toxoplasma gondii [2], the EC50 amounted to 430 nM.

As for `CC(C)n1nc(Cc2cccc(Cl)c2Cl)c2c(N)ncnc21`, the Ratio in the data set on Toxoplasma gondii [5] stood at 100. For the same compound, the result in the data set with Toxoplasma gondii [6], in the data set on Toxoplasma gondii [7] and in the data set with Toxoplasma gondii [8] was Active. In addition, in the data set with Liver microsomes [3], the t1/2 was found to be 7 min. In data set [1], this compound returned an IC50 of 2.38 nM. Further, the midpoint of the response in the data set on Toxoplasma gondii [2], the EC50, lay at 250 nM. Moreover, the CLint in the data set on Liver microsomes [4] was determined as 190 µL/min/mg.

As for `CC(C)(C)n1nc(-c2cccc3ccccc23)c2c(N)ncnc21`, the EC50 in the data set with Toxoplasma gondii [2] was found to be 700 nM.

For `CC(C)n1nc(C(O)c2cccc(Cl)c2Cl)c2c(N)ncnc21` (stereo not drawn), in the data set with Liver microsomes [3], the t1/2 is 20.2 min. The compound also gave an IC50 in [1] of 200 nM. In the data set on Toxoplasma gondii [2], the EC50 was 9460 nM. Besides, the CLint in the data set on Liver microsomes [4] was determined as 68 µL/min/mg.

On to `CC(C)(C)n1nc(Cc2cccc(Cl)c2F)c2c(N)ncnc21`, for which, in the data set with Liver microsomes [3], the t1/2 is listed as 2.5 min. In data set [1], this compound showed an IC50 of 7.37 nM. The compound further came in with an EC50 in the data set with Toxoplasma gondii [2] of 360 nM. Also, the CLint in the data set with Liver microsomes [4] is over 350 µL/min/mg.

Take `CC(C)(C)n1nc(Cc2ccc(F)c(Cl)c2)c2c(N)ncnc21`: the t1/2 in the data set with Liver microsomes [3] came out at 4 min. In addition, the IC50 in data set [1] worked out at 8.47 nM. In the data set with Toxoplasma gondii [2], this compound returned an EC50 of 410 nM. In addition, the CLint in the data set with Liver microsomes [4] is over 350 µL/min/mg.

In turn, `CC(C)n1nc(Cc2cc(Cl)ccc2F)c2c(N)ncnc21` yielded an IC50 in data set [1] of 92.4 nM. The same compound gave an EC50 in the data set with Toxoplasma gondii [2] of 6730 nM.

On to `CCc1nc(N)nc(N)c1-c1ccc(Cl)cc1`, for which, in the data set with Toxoplasma gondii [9], the result was Active.

In the data set with Liver microsomes [3], `CC(C)(C)n1nc(Cc2cccc(Br)c2)c2c(N)ncnc21` displayed a t1/2 of 3 min. This compound also gave an IC50 in data set [1] of 9.64 nM. Moreover, in the data set with Toxoplasma gondii [2], the EC50 came out at 380 nM. Besides, in the data set with Liver microsomes [4], the CLint was over 350 µL/min/mg.

`CC(C)(C)n1nc(-c2ccc3c(c2)OCO3)c2c(N)ncnc21` displayed an IC50 in data set [1] of 13.8 nM. In addition, the response with Toxoplasma gondii [2] was half-maximal at 620 nM (EC50).

In turn, `CC(C)(C)c1ccc(-c2nn(C(C)(C)C)c3ncnc(N)c23)cc1` returned a half-maximal inhibitory concentration (IC50) in [1] of 1310 nM. The same compound showed an EC50 in the data set with Toxoplasma gondii [2] of 3770 nM.

In the case of `CC(C)n1nc(Cc2ccc(F)c(Cl)c2)c2c(N)ncnc21`, inhibition in [1] was half-maximal at 13.1 nM (IC50). The compound also displayed a concentration for a half-maximal effect (EC50) in the data set with Toxoplasma gondii [2] of 560 nM.

As for `CC(C)n1nc(C(F)c2cccc(Cl)c2Cl)c2c(N)ncnc21` (stereo not drawn), the t1/2 in the data set with Liver microsomes [3] stood at 12.9 min. Besides, the IC50 in [1] is 13.6 nM. This compound came in with an EC50 with Toxoplasma gondii [2] of 2630 nM. Also, the CLint in the data set on Liver microsomes [4] came out at 107 µL/min/mg.

For `CC(C)(C)n1nc(Cc2cc(F)cc(F)c2)c2c(N)ncnc21`, the result in the data set with Toxoplasma gondii [7] and in the data set with Toxoplasma gondii [8] was Active. Also, the EC50 in the data set with Toxoplasma gondii [2] is 610 nM.

Turning to `CC(C)(C)n1nc(Cc2cccc(I)c2)c2c(N)ncnc21`, in data set [1], half-maximal inhibition (IC50) was put at 12.9 nM. Also, the half-maximal effective concentration (EC50) in the data set on Toxoplasma gondii [2] came out at 1120 nM.

Turning to `CC(C)n1nc(Cc2cc(F)cc(F)c2)c2c(N)ncnc21`, in data set [1], the midpoint of inhibition, the IC50, lay at 50.9 nM. Further, the EC50 with Toxoplasma gondii [2] stood at 2070 nM.

For `CC(C)n1nc(Cc2cccc(Cl)c2F)c2c(N)ncnc21`, the IC50 in [1] amounted to 1.43 nM. The compound also registered an EC50 with Toxoplasma gondii [2] of 1400 nM.

As for `CC(C)(C)n1nc(-c2cccc(OCc3c(Cl)cccc3Cl)c2)c2c(N)ncnc21`, the IC50 in [1] was 2470 nM. The EC50 in the data set with Toxoplasma gondii [2] is 4530 nM.

As to `Cc1cccc(Cc2nn(C(C)(C)C)c3ncnc(N)c23)c1`, in the data set with Toxoplasma gondii [5], the Ratio amounted to 100. The outcome with Toxoplasma gondii [6], with Toxoplasma gondii [7] and in the data set with Toxoplasma gondii [8] was Active. For the same compound, the Ratio IC50 in the data set on Toxoplasma gondii RH [10] came out at 5.6; in the data set on Toxoplasma gondii RH [12], 3. For the same compound, the EC50 in the data set with Toxoplasma gondii [11] was found to be 100 nM; in the data set on Toxoplasma gondii [2] it was 110 nM. Also, the midpoint of inhibition in data set [1], the IC50, lay at 3.99 nM.

`CC(C)(C)n1nc(Cc2cccc3ccccc23)c2c(N)ncnc21`: it took 1310 nM to reach a half-maximal effect in the data set with Toxoplasma gondii [2] (EC50).
